Experimental data: ChEMBL document CHEMBL1914409, “Cytotoxicity and gene expression profiles of novel synthesized steroid derivatives as chemotherapeutic anti-breast cancer agents” (Bioorg Med Chem, 2011)
Calls of active or inactive are those of the source. The calls are words filed in the database; no cut-off is given here.

Experiments:
[1] = tested on: MCF7; test: Cytotoxicity against human MCF7 cells assessed as growth inhibition at 5 ug/ml after 72 hrs by SRB assay relative to control; assay type: functional
Procedure, shortened: (§1)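 MCF-7 (ATCC) kept in RPMI-1640 with penicillin/streptomycin and FBS, used at 90% confluence and seeded at 5×10^4–10^5 cells/well. Exposed to 5, 12.5, 25 or 50 µg/mL of compound in DMSO for 24, 48 or 72 h, with vehicle-treated controls and 6 wells per concentration. Cells fixed in cold TCA and stained with 0.4% SRB; dye taken up in 10 mM Tris pH 10.5 and read at 564 nm. Result given as % growth inhibition versus control.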

[2] = tested on: MCF7; test: Cytotoxicity against human MCF7 cells assessed as growth inhibition at 50 ug/ml after 48 hrs by SRB assay; assay type: functional, cell-based; procedure, shortened: as §1
[3] = tested on: MCF7; test: Reduction in CYP19 mRNA expression in human MCF7 cells by RT-PCR relative to control; assay type: functional, cell-based
Procedure, shortened: (§2)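 RNA taken from MCF-7 cells after 48 h treatment in the cytotoxicity study, then oligo(dT)-primed reverse transcription (25 °C 10 min, 42 °C 1 h). Semi-quantitative PCR run with VEGF 40 cycles (59 °C annealing), CYP19 50 cycles (60 °C), hAP-2γ 20 cycles (65 °C) and β-actin 40 cycles (60 °C). Gel band intensity expressed as a ratio to β-actin; P<0.05.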

[4] = tested on: MCF7; test: Cytotoxicity against human MCF7 cells assessed as growth inhibition at 12.5 ug/ml after 48 hrs by SRB assay; assay type: functional, cell-based; procedure, shortened: as §1
[5] = tested on: MCF7; test: Cytotoxicity against human MCF7 cells assessed as growth inhibition at 25 ug/ml after 24 hrs by SRB assay; assay type: functional; procedure, shortened: as §1
[6] = tested on: MCF7; test: Cytotoxicity against human MCF7 cells assessed as growth inhibition after 24 hrs by SRB assay; assay type: functional, cell-based; settings: MCF7, 24 h; procedure, shortened: as §1
[7] = tested on: MCF7; test: Reduction in AP-2 gamma mRNA expression in human MCF7 cells by RT-PCR relative to control; assay type: functional, cell-based; procedure, shortened: as §2
[8] = tested on: MCF7; test: Cytotoxicity against human MCF7 cells assessed as growth inhibition at 25 ug/ml after 48 hrs by SRB assay; assay type: functional, cell-based; procedure, shortened: as §1
[9] = tested on: MCF7; test: Cytotoxicity against human MCF7 cells assessed as growth inhibition at 5 ug/ml after 48 hrs by SRB assay; assay type: functional, cell-based; procedure, shortened: as §1
[10] = tested on: MCF7; test: Cytotoxicity against human MCF7 cells assessed as growth inhibition after 72 hrs by SRB assay; assay type: functional, cell-based; settings: MCF7, 72 h; procedure, shortened: as §1
[11] = tested on: MCF7; test: Cytotoxicity against human MCF7 cells assessed as growth inhibition at 12.5 ug/ml after 24 hrs by SRB assay; assay type: functional; procedure, shortened: as §1
[12] = tested on: MCF7; test: Cytotoxicity against human MCF7 cells assessed as growth inhibition after 48 hrs by SRB assay; assay type: functional, cell-based; settings: MCF7, 48 h; procedure, shortened: as §1
[13] = tested on: MCF7; test: Reduction in VEGF mRNA expression in human MCF7 cells by RT-PCR relative to control; assay type: functional, cell-based; procedure, shortened: as §2
[14] = tested on: MCF7; test: Cytotoxicity against human MCF7 cells assessed as growth inhibition at 12.5 ug/ml after 72 hrs by SRB assay; assay type: functional; settings: MCF7, 72 h, read-out: GI; procedure, shortened: as §1
[15] = tested on: MCF7; test: Cytotoxicity against human MCF7 cells assessed as growth inhibition at 50 ug/ml after 24 hrs by SRB assay; assay type: functional, cell-based; procedure, shortened: as §1

SMILES | inhibition of growth at 5 µg/mL ([1]; MCF7, 72 h, read-out: GI) [%] | growth inhibition (GI) [2] | Activity [3] | growth inhibition (GI) [4] | inhibition of growth at 25 µg/mL ([5]; MCF7, 24 h, read-out: GI) [%] | IC50 [6] [µM] | Activity [7] | growth inhibition (GI) [8] | growth inhibition (GI) [9] | IC50 [10] [µM] | inhibition of growth at 12.5 µg/mL ([11]; MCF7, 24 h, read-out: GI) [%] | IC50 [12] [µM] | Activity [13] | inhibition of growth at 12.5 µg/mL [14] [%] | growth inhibition (GI) [15] | growth inhibition (GI) [1] | growth inhibition (GI) [5] | growth inhibition (GI) [11]
CC(=O)O[C@H]1CC[C@@]2(C)[C@@H](CC[C@@H]3[C@@H]2CC[C@]2(C)c4nc(CC#N)sc4C[C@@H]32)C1 | 93 | Active | Active | Active | 85 | 2.9 | Active | Active | Active | 2.9 | 91 | 2.5 | Active | 91 | Active |  |  | 
C[C@]12CC[C@H](O)C[C@@H]1CC[C@@H]1[C@@H]2CC[C@@]2(C)[C@H]1CC[C@]21OC1C(=O)c1ccccc1 (stereo partly specified) |  | Active | Active | Active |  | 17.1 | Active | Active |  | 17.3 |  | 7.3 | Active |  | Active | Active | Active | Active
COc1cccc2c1C(=O)c1c(O)c3c(c(O)c1C2=O)C[C@@](O)(C(=O)CO)C[C@@H]3O[C@H]1C[C@H](N)[C@H](O)[C@H](C)O1 |  |  | Active |  |  |  | Active |  |  |  |  |  | Active |  |  |  |  | 
CC(=O)O[C@H]1CC[C@@]2(C)[C@@H](CC[C@@H]3[C@@H]2CC[C@]2(C)/C(=N/c4ccc(S(=O)(=O)N(CCO)c5ncccn5)cc4)CC[C@@H]32)C1 |  | inactive | Active | Active |  | 14.7 | Active | Active |  | 10 |  | 7.5 | Active |  | Active | Active | Active | Active
CC(=O)O[C@H]1CC[C@@]2(C)[C@@H](CC[C@@H]3[C@@H]2CC[C@]2(C)/C(=N/C4CCNN=C4O)CC[C@@H]32)C1 (stereo partly specified) |  | Active | Active | Active |  | 18.5 | Active | Active |  | 11.5 |  | 9.9 | Active |  | Active | Active | Active | 
C[C@]12CC[C@H]3[C@@H](CCC4=CC(=O)CC[C@@]43C)[C@@H]1CC[C@@H]2n1c(=S)n(-c2ccccc2)c(=O)c2cc(F)ccc21 |  | Active | Active |  |  | 17.7 | Active | Active |  | 16 |  | 11.5 | Active |  | Active | Active | Active | 
C[C@]12CC[C@H]3[C@@H](CCC4=C[C@]5(CC[C@@]43C)OC5C(=O)c3ccccc3)[C@@H]1CC[C@@H]2O (stereo partly specified) |  | Active | Active |  |  | 15.1 | Active | inactive |  | 12 |  | 16 | Active |  | Active | Active | Active | Active
C[C@]12CC[C@H]3[C@@H](CCC4=CC(=O)CC[C@@]43C)[C@@H]1CC[C@@H]2n1c(=S)n(-c2ccccc2)c(=O)c2ccccc21 |  | Active | Active |  |  | 13.1 | Active | Active |  | 17.5 |  | 12.5 | Active |  | Active | Active | Active | Active
